Experimental data as given in ChEMBL document CHEMBL1121568, “A multifaceted approach to the study of the side-chain conformation in beta-lactamase-resistant penicillins” (J Med Chem, 1980).

Each molecule was assayed against T1, Beta-lactamase OXA-9 (Klebsiella aerogenes) (UniProt P0A3M4) (assay: Inhibition of beta-lactamase of Enterobacter aerogenes relative to oxacillin sulfoxide(=1)).
T1 sequence (whole entry): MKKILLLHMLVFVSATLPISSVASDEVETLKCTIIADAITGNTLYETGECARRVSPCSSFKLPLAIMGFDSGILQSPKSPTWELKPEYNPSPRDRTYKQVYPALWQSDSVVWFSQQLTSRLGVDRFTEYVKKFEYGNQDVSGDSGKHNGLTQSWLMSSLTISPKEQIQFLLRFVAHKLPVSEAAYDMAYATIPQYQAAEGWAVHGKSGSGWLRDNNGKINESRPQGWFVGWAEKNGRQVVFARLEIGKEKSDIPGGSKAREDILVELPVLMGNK
How it was run: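 Partially purified Enterobacter aerogenes β-lactamase at constant concentration in pH 8.5 phosphate buffer, 25 °C, hydrolysing cephalothin (2.6 × 10^-4 M). Inhibitors tested at 3.4 × 10^-7 to 8.5 × 10^-5 M. Initial hydrolysis rates with (v_i) and without (v) inhibitor followed by absorbance at 260 nm and estimated graphically. Ratio v/v_i expressed relative to a reference compound.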
Molecule `COC(=O)[C@@H]1N2C(=O)[C@@H](NC(=O)c3c(-c4ccccc4)noc3C)[C@H]2SC1(C)C` has a Relative inhibition of 120.
For `COC(=O)[C@@H]1N2C(=O)[C@@H](NC(=O)c3c(-c4ccccc4Cl)noc3C)[C@H]2SC1(C)C`, the Relative inhibition was 270.
Molecule `Cc1onc(-c2c(F)cccc2Cl)c1C(=O)N[C@@H]1C(=O)N2[C@@H]1SC(C)(C)[C@@H]2C(=O)O` has a Relative inhibition of 5000.
`COC(=O)[C@@H]1N2C(=O)[C@@H](NC(=O)c3c(-c4c(Cl)cccc4Cl)noc3C)[C@H]2SC1(C)C` showed a Relative inhibition of 1500.
`Cc1onc(-c2ccccc2)c1C(=O)N[C@@H]1C(=O)N2[C@@H]1SC(C)(C)[C@@H]2C(=O)O` gave a Relative inhibition of 5000.
For `Cc1onc(-c2ccccc2Cl)c1C(=O)N[C@@H]1C(=O)N2[C@@H]1[S+]([O-])C(C)(C)[C@@H]2C(=O)O` (stereo partly specified), the Relative inhibition was 370.
Work on `Cc1onc(-c2ccccc2Cl)c1C(=O)N[C@@H]1C(=O)N2[C@@H]1SC(C)(C)[C@@H]2C(=O)O` yielded a Relative inhibition of 5000.
Molecule `COc1cccc(OC)c1C(=O)N[C@@H]1C(=O)N2[C@@H]1SC(C)(C)[C@@H]2C(=O)O` has a Relative inhibition of 50.
For `Cc1onc(-c2ccccc2)c1C(=O)N[C@@H]1C(=O)N2[C@@H]1[S+]([O-])C(C)(C)[C@@H]2C(=O)O` (stereo partly specified), the Relative inhibition was 1.
`Cc1onc(-c2c(Cl)cccc2Cl)c1C(=O)N[C@@H]1C(=O)N2[C@@H]1SC(C)(C)[C@@H]2C(=O)O` was tested, and the Relative inhibition was 5000.
For `COC(=O)[C@@H]1N2C(=O)[C@@H](NC(=O)c3c(OC)cccc3OC)[C@H]2SC1(C)C`, the Relative inhibition was 2.
